ChEMBL document CHEMBL1275351, “Novel spirotetracyclic zwitterionic dual H(1)/5-HT(2A) receptor antagonists for the treatment of sleep disorders” (J Med Chem, 2010)

Target: Histamine H1 receptor (Homo sapiens, UniProt P35367)
Sequence (P35367 whole entry): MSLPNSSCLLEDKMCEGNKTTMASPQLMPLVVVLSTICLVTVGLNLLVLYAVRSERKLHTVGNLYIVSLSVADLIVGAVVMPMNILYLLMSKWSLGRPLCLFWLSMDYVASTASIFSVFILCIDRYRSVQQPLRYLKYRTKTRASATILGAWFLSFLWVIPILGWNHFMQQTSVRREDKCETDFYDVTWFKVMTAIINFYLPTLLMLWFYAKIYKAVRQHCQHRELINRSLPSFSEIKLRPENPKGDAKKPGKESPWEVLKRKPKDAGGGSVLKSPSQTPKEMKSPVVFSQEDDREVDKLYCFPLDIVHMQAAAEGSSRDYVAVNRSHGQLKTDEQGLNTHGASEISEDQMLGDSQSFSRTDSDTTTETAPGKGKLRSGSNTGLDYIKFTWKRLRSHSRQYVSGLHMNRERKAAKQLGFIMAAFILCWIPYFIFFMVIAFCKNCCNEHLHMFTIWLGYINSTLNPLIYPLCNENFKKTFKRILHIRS
Assay: Antagonist activity against human histamine H1 receptor expressed in CHO cells by FLIPR assay
Assay type: functional, cell-based
Conditions: not given
A Ki of 31.6 nM was found for `O=C(O)CC1CCN(C2CC[C@]3(Cc4ccccc4Cc4ccccc43)C2)C1` (stereo partly specified) in this work.
A Ki of 39.8 nM was found for `O=C(O)[C@H]1[C@@H]2CN(C3CCC4(Cc5ccccc5Cc5ccccc54)C3)C[C@@H]21` (stereo partly specified) in this work.
A Ki of 316 nM was found for `O=C(O)CC1CN(C2CCC3(Cc4ccccc4Cc4ccccc43)C2)C1` (stereo unspecified) in this work.
A Ki of 200 nM was found for `O=C(O)C=C1CN(C2CCC3(Cc4ccccc4Cc4ccccc43)C2)C1` (stereo unspecified) in this work.
A Ki of 100 nM was found for `O=C(O)C1=CCCN(C2CCC3(Cc4ccccc4Oc4ccccc43)C2)C1` (stereo unspecified) in this work.
A Ki of 50.1 nM was found for `O=C(O)C1=CCN(C2CCC3(Cc4ccccc4Oc4ccccc43)C2)CC1` (stereo unspecified) in this work.
A Ki of 79.4 nM was found for `O=C(O)C1CCN(C2CCC3(Cc4ccccc4Oc4ccccc43)C2)CC1` (stereo unspecified) in this work.

Target: 5-hydroxytryptamine receptor 2A (Homo sapiens, UniProt P28223)
Sequence (P28223 whole entry): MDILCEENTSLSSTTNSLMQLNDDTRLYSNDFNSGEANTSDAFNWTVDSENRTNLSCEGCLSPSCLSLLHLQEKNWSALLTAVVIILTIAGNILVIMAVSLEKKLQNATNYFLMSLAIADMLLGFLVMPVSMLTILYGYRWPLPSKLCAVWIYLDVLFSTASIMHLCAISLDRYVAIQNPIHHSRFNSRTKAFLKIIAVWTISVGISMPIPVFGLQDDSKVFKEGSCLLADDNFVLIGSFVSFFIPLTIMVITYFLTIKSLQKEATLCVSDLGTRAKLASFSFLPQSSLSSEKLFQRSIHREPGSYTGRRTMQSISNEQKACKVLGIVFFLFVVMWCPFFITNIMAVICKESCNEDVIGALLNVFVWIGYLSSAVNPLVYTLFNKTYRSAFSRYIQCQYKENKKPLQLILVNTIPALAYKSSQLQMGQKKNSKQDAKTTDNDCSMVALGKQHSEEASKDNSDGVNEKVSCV
Assay: Antagonist activity at human 5HT2A receptor expressed in HEK cells assessed as inhibition of intracellular calcium accumulation by aequorin assay
Assay type: functional, cell-based, HEK293
Conditions: not given
A Ki of 20 nM was found for `O=C(O)CC1CCN(C2CC[C@]3(Cc4ccccc4Cc4ccccc43)C2)C1` (stereo partly specified) in this work.
A Ki of 631 nM was found for `O=C(O)[C@H]1[C@@H]2CN(C3CCC4(Cc5ccccc5Cc5ccccc54)C3)C[C@@H]21` (stereo partly specified) in this work.
A Ki of 50.1 nM was found for `O=C(O)CC1CN(C2CCC3(Cc4ccccc4Cc4ccccc43)C2)C1` (stereo unspecified) in this work.
A Ki of 50.1 nM was found for `O=C(O)C=C1CN(C2CCC3(Cc4ccccc4Cc4ccccc43)C2)C1` (stereo unspecified) in this work.
A Ki of 398 nM was found for `O=C(O)C1=CCCN(C2CCC3(Cc4ccccc4Oc4ccccc43)C2)C1` (stereo unspecified) in this work.
A Ki of 25.1 nM was found for `O=C(O)C1=CCN(C2CCC3(Cc4ccccc4Oc4ccccc43)C2)CC1` (stereo unspecified) in this work.
A Ki of 316 nM was found for `O=C(O)C1CCN(C2CCC3(Cc4ccccc4Oc4ccccc43)C2)CC1` (stereo unspecified) in this work.

Target: 5-hydroxytryptamine receptor 2B (Homo sapiens, UniProt P41595)
Sequence (P41595 whole entry): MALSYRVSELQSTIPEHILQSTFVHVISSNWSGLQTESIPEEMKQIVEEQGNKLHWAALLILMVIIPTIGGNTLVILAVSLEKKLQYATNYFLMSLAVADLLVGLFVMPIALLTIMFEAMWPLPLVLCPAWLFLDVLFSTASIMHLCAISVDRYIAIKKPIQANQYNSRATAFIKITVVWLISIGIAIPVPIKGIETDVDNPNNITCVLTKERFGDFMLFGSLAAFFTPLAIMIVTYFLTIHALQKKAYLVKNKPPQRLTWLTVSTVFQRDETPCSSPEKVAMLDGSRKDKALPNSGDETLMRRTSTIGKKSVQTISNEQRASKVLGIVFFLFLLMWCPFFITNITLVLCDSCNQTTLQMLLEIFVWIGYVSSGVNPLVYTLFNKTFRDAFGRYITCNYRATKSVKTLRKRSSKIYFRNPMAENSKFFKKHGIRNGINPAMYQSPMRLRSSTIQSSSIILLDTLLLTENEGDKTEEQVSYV
Assay: Antagonist activity at human 5HT2B receptor expressed in human SH-SY5Y cells by FLIPR assay
Conditions: not given
A Ki of 1000 nM was found for `O=C(O)CC1CCN(C2CC[C@]3(Cc4ccccc4Cc4ccccc43)C2)C1` (stereo partly specified) in this work.
For `O=C(O)[C@H]1[C@@H]2CN(C3CCC4(Cc5ccccc5Cc5ccccc54)C3)C[C@@H]21` (stereo partly specified), the Ki was > 2000 nM.
A Ki of 39.8 nM was found for `O=C(O)CC1CN(C2CCC3(Cc4ccccc4Cc4ccccc43)C2)C1` (stereo unspecified) in this work.
A Ki of 251 nM was found for `O=C(O)C=C1CN(C2CCC3(Cc4ccccc4Cc4ccccc43)C2)C1` (stereo unspecified) in this work.
With `O=C(O)C1=CCCN(C2CCC3(Cc4ccccc4Oc4ccccc43)C2)C1` (stereo unspecified) the Ki was > 2000 nM.
In the case of `O=C(O)C1=CCN(C2CCC3(Cc4ccccc4Oc4ccccc43)C2)CC1` (stereo unspecified), the Ki is reported as > 2000 nM.
A Ki of 1580 nM was found for `O=C(O)C1CCN(C2CCC3(Cc4ccccc4Oc4ccccc43)C2)CC1` (stereo unspecified) in this work.

Target: T1, 5-hydroxytryptamine receptor 2C (Homo sapiens, UniProt P28335)
T1 sequence (P28335 whole entry): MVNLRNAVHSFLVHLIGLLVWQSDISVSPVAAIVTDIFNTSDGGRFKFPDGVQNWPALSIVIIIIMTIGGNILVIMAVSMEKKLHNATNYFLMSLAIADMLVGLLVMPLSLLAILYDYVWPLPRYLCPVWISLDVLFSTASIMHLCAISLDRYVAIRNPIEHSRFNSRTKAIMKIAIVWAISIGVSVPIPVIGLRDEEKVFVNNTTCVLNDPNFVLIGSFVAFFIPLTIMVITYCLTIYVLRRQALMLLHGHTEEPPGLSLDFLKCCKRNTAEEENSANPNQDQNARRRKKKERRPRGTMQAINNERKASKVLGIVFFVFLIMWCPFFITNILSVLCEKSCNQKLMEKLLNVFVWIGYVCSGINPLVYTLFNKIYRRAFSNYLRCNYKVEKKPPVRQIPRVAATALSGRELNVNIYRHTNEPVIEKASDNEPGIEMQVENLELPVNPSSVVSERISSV
Assay: Antagonist activity at human 5HT2C receptor expressed in human SH-SY5Y cells by FLIPR assay
Assay type: functional, cell-based
Conditions: not given
A Ki of 20 nM was found for `O=C(O)CC1CCN(C2CC[C@]3(Cc4ccccc4Cc4ccccc43)C2)C1` (stereo partly specified) in this work.
For `O=C(O)[C@H]1[C@@H]2CN(C3CCC4(Cc5ccccc5Cc5ccccc54)C3)C[C@@H]21` (stereo partly specified), the Ki was > 2000 nM.
In the case of `O=C(O)CC1CN(C2CCC3(Cc4ccccc4Cc4ccccc43)C2)C1` (stereo unspecified), the Ki is reported as > 2000 nM.
A Ki of 251 nM was found for `O=C(O)C=C1CN(C2CCC3(Cc4ccccc4Cc4ccccc43)C2)C1` (stereo unspecified) in this work.
In the case of `O=C(O)C1=CCCN(C2CCC3(Cc4ccccc4Oc4ccccc43)C2)C1` (stereo unspecified), the Ki is reported as > 2000 nM.
A Ki of 1000 nM was found for `O=C(O)C1=CCN(C2CCC3(Cc4ccccc4Oc4ccccc43)C2)CC1` (stereo unspecified) in this work.

Target: Histamine H1 receptor (Rattus norvegicus, UniProt P31390)
Sequence (P31390 whole entry): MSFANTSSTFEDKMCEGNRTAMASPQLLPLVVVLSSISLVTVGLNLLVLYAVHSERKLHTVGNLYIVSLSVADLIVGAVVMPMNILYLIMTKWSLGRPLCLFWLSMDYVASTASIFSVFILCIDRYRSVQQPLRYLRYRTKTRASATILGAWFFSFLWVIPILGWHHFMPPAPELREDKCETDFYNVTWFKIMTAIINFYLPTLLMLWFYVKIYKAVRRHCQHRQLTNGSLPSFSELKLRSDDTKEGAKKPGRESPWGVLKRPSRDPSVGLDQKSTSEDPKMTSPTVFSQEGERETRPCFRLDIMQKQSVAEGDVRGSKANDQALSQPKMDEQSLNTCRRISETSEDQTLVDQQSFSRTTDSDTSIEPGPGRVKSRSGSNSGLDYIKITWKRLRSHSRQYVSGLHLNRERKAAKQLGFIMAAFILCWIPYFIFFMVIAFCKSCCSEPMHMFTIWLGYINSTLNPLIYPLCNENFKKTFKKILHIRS
Assay: Displacement of [3H]pyrilamine from histamine H1 receptor in Sprague-Dawley rat cortical membrane by liquid scintillation counting
Conditions: not given
Summary of the method: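 Cerebral cortex membranes from male Sprague-Dawley rats (200-250 g), 150 μg/well. Incubated with 0.6 nM [3H]pyrilamine in 50 mM HEPES, pH 7.4, for 2 h at room temperature. Filtered on PEI-soaked GF/B and counted by scintillation. Nonspecific binding with 10 μM cetirizine. Ki by Cheng-Prusoff; mean of two experiments in duplicate.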
A Ki of 20 nM was found for `O=C(O)C1=CCN(C2CCC3(Cc4ccccc4Oc4ccccc43)C2)CC1` (stereo unspecified) in this work.

Target: 5-hydroxytryptamine receptor 2A (Rattus norvegicus, UniProt P14842)
Sequence (P14842 whole entry): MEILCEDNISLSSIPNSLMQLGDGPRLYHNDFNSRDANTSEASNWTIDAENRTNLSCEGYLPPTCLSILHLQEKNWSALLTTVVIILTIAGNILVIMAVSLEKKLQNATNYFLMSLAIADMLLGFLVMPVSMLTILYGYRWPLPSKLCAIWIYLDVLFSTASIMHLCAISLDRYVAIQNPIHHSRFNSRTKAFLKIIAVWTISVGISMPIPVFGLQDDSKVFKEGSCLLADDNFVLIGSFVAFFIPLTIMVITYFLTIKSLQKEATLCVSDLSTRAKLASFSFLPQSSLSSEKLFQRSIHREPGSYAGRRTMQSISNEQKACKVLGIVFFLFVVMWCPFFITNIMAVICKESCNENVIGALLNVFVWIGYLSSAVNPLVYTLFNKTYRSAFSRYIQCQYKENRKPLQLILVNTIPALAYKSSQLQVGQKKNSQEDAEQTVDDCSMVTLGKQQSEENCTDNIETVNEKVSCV
Assay: Displacement of [3H]ketanserin from 5HT2A receptor in Sprague-Dawley rat cortical membrane by liquid scintillation counting
Conditions: not given
Summary of the method: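 Cerebral cortex membranes from male Sprague-Dawley rats (200-250 g), 50 μg/well. Incubated with 1 nM [3H]ketanserin in 50 mM Tris-HCl, 10 mM MgCl2, pH 7.4, for 1 h at 37 °C with shaking. Filtered on PEI-soaked GF/B and counted by scintillation. Nonspecific binding with 10 μM mianserin. Ki by Cheng-Prusoff; mean of two experiments in duplicate.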
A Ki of 105 nM was found for `O=C(O)C1=CCN(C2CCC3(Cc4ccccc4Oc4ccccc43)C2)CC1` (stereo unspecified) in this work.

Target: T2, Cytochrome P450 1A2 (Homo sapiens, UniProt P05177)
T2 sequence (P05177 whole entry): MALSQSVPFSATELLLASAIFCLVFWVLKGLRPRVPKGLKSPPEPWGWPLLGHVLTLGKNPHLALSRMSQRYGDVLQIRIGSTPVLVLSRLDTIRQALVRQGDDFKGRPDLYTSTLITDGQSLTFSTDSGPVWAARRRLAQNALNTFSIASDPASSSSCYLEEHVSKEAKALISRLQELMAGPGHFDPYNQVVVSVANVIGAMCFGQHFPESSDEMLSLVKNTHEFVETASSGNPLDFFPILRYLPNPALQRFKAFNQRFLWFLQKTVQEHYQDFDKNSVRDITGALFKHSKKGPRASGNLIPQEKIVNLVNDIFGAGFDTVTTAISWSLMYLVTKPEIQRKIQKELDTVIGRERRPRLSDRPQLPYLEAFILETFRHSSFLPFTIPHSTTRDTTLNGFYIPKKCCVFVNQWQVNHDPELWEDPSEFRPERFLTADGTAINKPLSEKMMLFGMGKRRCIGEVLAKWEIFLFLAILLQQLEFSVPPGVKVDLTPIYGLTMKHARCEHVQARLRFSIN
Assay: Inhibition of human CYP1A2 transfected in bactosome expression system by spectrofluorimetry
Assay type: ADME
Conditions: not given
Summary of the method: (§1)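 Recombinant human CYP Bactosomes (0.1 mg/mL) in 50 mM phosphate buffer, pH 7.4. Compound at 0.1-10 μM was preincubated with fluorogenic substrate for 10 min at 37 °C, and the reaction was started with an NADPH regenerating system. Metabolite fluorescence was followed for 10 min. Substrates: 1A2 ethoxyresorufin 0.5 μM; 2C9 FCA 50 μM; 2C19 BMC 10 μM; 2D6 MMC 10 μM; 3A4 DEF 1 μM or 7-BQ 25 μM. Run in triplicate.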
In the case of `O=C(O)C1=CCN(C2CCC3(Cc4ccccc4Oc4ccccc43)C2)CC1` (stereo unspecified), the IC50 is reported as > 10000 nM.

Target: Cytochrome P450 2C9 (Homo sapiens, UniProt P11712)
Sequence (P11712 whole entry): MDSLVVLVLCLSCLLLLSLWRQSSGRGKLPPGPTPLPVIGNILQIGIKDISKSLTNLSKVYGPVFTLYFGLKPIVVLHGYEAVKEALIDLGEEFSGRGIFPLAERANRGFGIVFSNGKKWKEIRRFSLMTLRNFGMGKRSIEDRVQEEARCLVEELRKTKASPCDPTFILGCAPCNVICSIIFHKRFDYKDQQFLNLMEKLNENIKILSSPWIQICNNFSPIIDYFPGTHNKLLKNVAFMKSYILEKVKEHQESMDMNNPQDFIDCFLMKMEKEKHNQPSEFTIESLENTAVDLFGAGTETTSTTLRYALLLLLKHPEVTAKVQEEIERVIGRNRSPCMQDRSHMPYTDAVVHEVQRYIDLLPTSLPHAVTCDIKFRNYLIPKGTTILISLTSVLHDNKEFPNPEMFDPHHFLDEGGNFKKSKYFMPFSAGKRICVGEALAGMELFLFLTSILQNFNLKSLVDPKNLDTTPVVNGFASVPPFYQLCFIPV
Assay: Inhibition of human CYP2C9 transfected in bactosome expression system by spectrofluorimetry
Assay type: ADME
Conditions: not given
Summary of the method: as §1
For `O=C(O)C1=CCN(C2CCC3(Cc4ccccc4Oc4ccccc43)C2)CC1` (stereo unspecified), the IC50 was > 10000 nM.

Target: Cytochrome P450 2C19 (Homo sapiens, UniProt P33261)
Sequence (P33261 whole entry): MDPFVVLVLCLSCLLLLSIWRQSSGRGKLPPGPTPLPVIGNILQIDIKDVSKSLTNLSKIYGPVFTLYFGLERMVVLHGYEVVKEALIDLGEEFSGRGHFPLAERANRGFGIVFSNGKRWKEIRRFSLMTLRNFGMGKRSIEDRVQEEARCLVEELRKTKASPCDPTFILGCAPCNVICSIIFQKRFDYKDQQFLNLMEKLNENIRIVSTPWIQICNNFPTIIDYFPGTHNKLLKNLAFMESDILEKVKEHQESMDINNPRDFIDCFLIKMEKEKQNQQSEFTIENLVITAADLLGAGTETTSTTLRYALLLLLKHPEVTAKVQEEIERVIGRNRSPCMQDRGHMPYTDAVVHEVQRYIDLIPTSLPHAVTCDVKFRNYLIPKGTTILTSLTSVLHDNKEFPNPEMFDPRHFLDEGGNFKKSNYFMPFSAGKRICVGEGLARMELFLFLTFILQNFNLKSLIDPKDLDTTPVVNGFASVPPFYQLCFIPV
Assay: Inhibition of human CYP2C19 transfected in bactosome expression system by spectrofluorimetry
Assay type: ADME
Conditions: not given
Summary of the method: as §1
For `O=C(O)C1=CCN(C2CCC3(Cc4ccccc4Oc4ccccc43)C2)CC1` (stereo unspecified), the IC50 was > 10000 nM.

Target: Cytochrome P450 2D6 (Homo sapiens, UniProt P10635)
Sequence (P10635 whole entry): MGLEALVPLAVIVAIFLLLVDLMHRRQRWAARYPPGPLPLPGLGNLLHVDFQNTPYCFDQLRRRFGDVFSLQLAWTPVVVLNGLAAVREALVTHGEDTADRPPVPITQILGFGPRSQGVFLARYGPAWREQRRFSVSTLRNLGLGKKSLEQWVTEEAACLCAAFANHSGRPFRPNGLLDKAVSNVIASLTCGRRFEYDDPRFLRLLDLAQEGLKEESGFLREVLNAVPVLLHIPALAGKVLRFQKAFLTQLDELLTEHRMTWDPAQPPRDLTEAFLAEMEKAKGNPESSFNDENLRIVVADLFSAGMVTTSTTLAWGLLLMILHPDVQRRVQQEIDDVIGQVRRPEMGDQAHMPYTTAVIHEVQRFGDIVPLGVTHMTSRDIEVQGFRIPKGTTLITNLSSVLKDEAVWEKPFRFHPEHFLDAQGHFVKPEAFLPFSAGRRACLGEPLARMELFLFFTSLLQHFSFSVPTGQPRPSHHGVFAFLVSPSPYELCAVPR
Assay: Inhibition of human CYP2D6 transfected in bactosome expression system by spectrofluorimetry
Assay type: ADME
Conditions: not given
Summary of the method: as §1
For `O=C(O)C1=CCN(C2CCC3(Cc4ccccc4Oc4ccccc43)C2)CC1` (stereo unspecified), the IC50 was > 10000 nM.

Target: Cytochrome P450 3A4 (Homo sapiens, UniProt P08684)
Sequence (P08684 whole entry): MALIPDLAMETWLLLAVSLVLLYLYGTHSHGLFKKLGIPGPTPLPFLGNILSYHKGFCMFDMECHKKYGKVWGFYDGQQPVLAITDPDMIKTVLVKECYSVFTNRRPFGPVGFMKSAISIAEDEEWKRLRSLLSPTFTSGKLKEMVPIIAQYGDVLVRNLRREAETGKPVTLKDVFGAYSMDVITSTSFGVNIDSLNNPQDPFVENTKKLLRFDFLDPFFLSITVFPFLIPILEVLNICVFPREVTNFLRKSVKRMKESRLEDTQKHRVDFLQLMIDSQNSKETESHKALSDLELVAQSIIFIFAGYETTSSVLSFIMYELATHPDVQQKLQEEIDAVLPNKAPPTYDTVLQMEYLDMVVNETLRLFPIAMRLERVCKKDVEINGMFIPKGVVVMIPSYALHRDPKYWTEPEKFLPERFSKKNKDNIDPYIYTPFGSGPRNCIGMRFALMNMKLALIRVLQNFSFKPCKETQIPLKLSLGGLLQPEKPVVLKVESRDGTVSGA
Assay: Inhibition of human CYP3A4 transfected in bactosome expression system by spectrofluorimetry
Assay type: ADME
Conditions: not given
Summary of the method: as §1
With `O=C(O)C1=CCN(C2CCC3(Cc4ccccc4Oc4ccccc43)C2)CC1` (stereo unspecified) the IC50 was > 10000 nM.

Tested on: not listed separately
Assay: Fraction unbound in rat brain
Assay type: ADME, tissue-based
Conditions: not given
A fraction unbound of 0.027 was found for `O=C(O)C1=CCN(C2CCC3(Cc4ccccc4Oc4ccccc43)C2)CC1` (stereo unspecified) in this work.

Tested on: not listed separately
Assay: Fraction unbound in rat blood
Assay type: ADME, tissue-based
Conditions: not given
A fraction unbound of 0.103 was found for `O=C(O)C1=CCN(C2CCC3(Cc4ccccc4Oc4ccccc43)C2)CC1` (stereo unspecified) in this work.

Tested on: not listed separately
Assay: Blood clearance in Sprague-Dawley rat at 1 mg/kg, iv and 3 mg/kg, po
Assay type: ADME, organism-based
Conditions: whole blood
Summary of the method: (§2)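 Male Sprague-Dawley rats, cassette dosing. Compounds were given as an iv bolus and as an oral suspension. Blood samples were taken at intervals up to 24 h, processed by protein precipitation and analysed by HPLC-MS/MS.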
A clearance of 16 mL/min/kg was found for `O=C(O)C1=CCN(C2CCC3(Cc4ccccc4Oc4ccccc43)C2)CC1` (stereo unspecified) in this work.

Tested on: not listed separately
Assay: Volume of distribution at steady state in Sprague-Dawley rat at 1 mg/kg, iv and 3 mg/kg, po
Assay type: ADME, organism-based
Conditions: in vivo, read-out: Vdss
Summary of the method: as §2
A Vd of 2.7 L/kg was found for `O=C(O)C1=CCN(C2CCC3(Cc4ccccc4Oc4ccccc43)C2)CC1` (stereo unspecified) in this work.

Tested on: not listed separately
Assay: Half life in Sprague-Dawley rat at 1 mg/kg, iv and 3 mg/kg, po
Assay type: ADME, organism-based
Conditions: in vivo
Summary of the method: as §2
A half-life of 3 h was found for `O=C(O)C1=CCN(C2CCC3(Cc4ccccc4Oc4ccccc43)C2)CC1` (stereo unspecified) in this work.

Tested on: not listed separately
Assay: Oral bioavailability in Sprague-Dawley rat at 3 mg/kg
Assay type: ADME, organism-based
Conditions: in vivo
Summary of the method: as §2
A bioavailability of 37% was found for `O=C(O)C1=CCN(C2CCC3(Cc4ccccc4Oc4ccccc43)C2)CC1` (stereo unspecified) in this work.

Tested on: not listed separately
Assay: Ratio of drug level in brain to blood in Sprague-Dawley rat at 1 mg/kg, iv and 3 mg/kg, po
Assay type: ADME, organism-based
Conditions: read-out: BBR
Summary of the method: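 Male Sprague-Dawley rats, cassette dosing, iv bolus or oral suspension. Blood and brain levels were measured by protein precipitation and HPLC-MS/MS. Brain:blood ratio was taken from AUC0-8h after oral dosing, or at 1 h after iv dosing for one compound.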
A Kp of 1.8 was found for `O=C(O)C1=CCN(C2CCC3(Cc4ccccc4Oc4ccccc43)C2)CC1` (stereo unspecified) in this work.
